Screening results (PubChem)
HEK293 NFkB inh: inhibitors of the PMA/ionomycin-induced NF-kB reporter in HEK293 cells; HEK-293 NF-kB luciferase reporter, luminescence; inhibition, % at 3 µM; 62,000 tested, 0.21% active; AID 465;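 active = inhibition above the mean of all tested compounds plus 3 SD, cut at about 40% in these data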;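 note: 0% = stimulated DMSO wells and 100% = 10 µM reference inhibitor 5653914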
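System – HEK-293 cells with stable firefly luciferase reporter driven by four HIV NF-kB elements · Doses – one dose, 3 µM · Schedule – 1 h compound pre-incubation, 16 h PMA/ionomycin at 37 °C · Technique – luminescence from luciferase substrate reagent · Measure – percent inhibition normalized per plate to DMSO and reference-inhibitor controls · Replicates – tested once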
BAP1 inh: human BAP1 deubiquitinase inhibition; Q92560; recombinant BAP1, Ub-AMC hydrolysis fluorescence kinetic; stronger effect = lower value; calls only at 20 µM; 72,000 tested, 0.48% active; AID 436;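 active = activity remaining at or below 50% of control, provided the compound also passes the data quality filters; inactive = the rest, including low values that fail the filters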;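 note: 100% = DMSO wells rate and 0% = substrate alone blank rate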
M1 antagonist: M1 muscarinic receptor (rat) antagonism; 64,000 tested, 3.4% active; CHO-M1 cells, Fluo-4 calcium, ACh EC80 antagonist mode; stronger effect = lower value; AID 628; B-score at 10 µM;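 active = calcium fluorescence response, raw or row-and-column corrected B-score, differing from the plate sample mean either way at a set confidence level, mostly lower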
Target sequence (P08482 whole entry, looked up): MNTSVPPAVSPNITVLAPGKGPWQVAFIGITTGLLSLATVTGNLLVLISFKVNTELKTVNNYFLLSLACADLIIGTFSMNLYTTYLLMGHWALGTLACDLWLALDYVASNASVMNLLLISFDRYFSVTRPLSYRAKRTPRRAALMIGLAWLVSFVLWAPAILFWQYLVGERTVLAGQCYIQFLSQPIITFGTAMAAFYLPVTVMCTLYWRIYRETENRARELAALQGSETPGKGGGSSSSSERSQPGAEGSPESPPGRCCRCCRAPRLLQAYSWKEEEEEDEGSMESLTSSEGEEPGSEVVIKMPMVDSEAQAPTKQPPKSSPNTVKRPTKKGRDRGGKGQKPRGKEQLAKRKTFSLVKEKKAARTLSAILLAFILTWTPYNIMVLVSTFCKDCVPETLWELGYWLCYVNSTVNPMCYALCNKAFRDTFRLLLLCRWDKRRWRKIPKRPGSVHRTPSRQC
Her2 expr inh: Her2 kinase expression inhibition | SKBR-3 HER2 protein level, AlphaScreen, 18-24 h; stronger effect = lower value | AID 645 | P04626 | HER2 level % of control, % at 10 µM | 65,000 tested, 0.69% active;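 active = HER2 level under 5% of the carrier-only control; inconclusive = no clear call, values can overlap the other calls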;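 note: 100% = DMSO carrier and 0% = 500 nM PU-H71 HSP90 inhibitor; lower value means stronger loss of Her2 protein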
M1 ag: activates the M1 muscarinic receptor. CHO-M1 cells, Fluo-4 calcium fluorescence, agonist mode; stronger effect = higher value. B-score at 10 µM. 64,000 tested, 3% active. AID 626;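 active = fluorescence rise, raw or as B-score row- and column-corrected plate score, outside the 99.7% band of its plate's samples, either direction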
JNK3 blocker: JNK3 (human) kinase inhibition; P53779; purified JNK3 kinase activity, HTS; inhibition, % at 8 µM; 60,000 tested, 0.61% active; AID 746; in the data active = inhibition above about 17%;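 note: 0% = DMSO and 100% = reference inhibitor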
M1 agonist conf: rat M1 muscarinic agonism, confirmation; fluorescence change (max-min) at 10 µM; AID 1488; 1,700 tested, 19% active; shares compounds with M1 ag; CHO-M1 cells, Fluo-4 calcium fluorescence, agonist mode; actives lie on both sides;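 active = fluorescence change differs from the solvent-only DMSO control mean at a set confidence level in both duplicate runs; inconclusive = differs from solvent-only control mean in just one of two runs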;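 note: an EC20 dose of acetylcholine follows compound addition during the same imaging run; raw fluorescence intensity difference in instrument units with no normalization to controls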
M4 agonist ctr: counter-screen for M1 agonists: activity at rat M4 receptor; shares compounds with M1 ag; CHO M4/Gqi5 cells, Fluo-4 calcium fluorescence, agonist mode; actives lie on both sides; fluorescence change (max-min) at 10 µM; 1,700 tested, 9% active; AID 1741;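 active = fluorescence change differing from the plate's solvent-only control wells at 99.7% confidence in both duplicates, whether higher or lower; inconclusive = differs from solvent controls in only one of two duplicates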
* = called active by the depositor. Most compounds without a hit are left out; they make up all but 6.6% or so of the library.

Screening O=C(CN1CCN(S(=O)(=O)c2ccc(Cl)cc2)CC1)Nc1ccc2c(c1)OCCO2 returned HEK293 NFkB inh 12.3, BAP1 inh inactive, M1 antagonist 0.296, Her2 expr inh 112.7, M1 ag 0.334 and JNK3 blocker 1.3.
Screening CCOC(=O)C1=C(C(=O)OCC)SC(=C2C(=S)C(C)(C)N(C(=O)CC(C)C)c3ccccc32)S1 returned BAP1 inh inactive.
Screening CCOC(=O)Cn1c2ccc(OC)cc2c2nc3ccccc3nc21 returned HEK293 NFkB inh 20.1, M1 antagonist -0.201, Her2 expr inh 97.2, M1 ag 18.6*, JNK3 blocker -2.0, M1 agonist conf -10.4 and M4 agonist ctr -20.6.
CCOC(=O)Cc1csc(NC(=O)CSc2nnc(-n3nc(C)cc3C)c3ccccc23)n1 was read as HEK293 NFkB inh 9.1, BAP1 inh inactive, M1 antagonist -0.722, Her2 expr inh 101.6, M1 ag 4.71*, JNK3 blocker -3.7, M1 agonist conf 0.183 and M4 agonist ctr -19.7.
Screening Cc1cccc(-c2noc(CCCC(=O)Nc3cccnc3)n2)c1 returned HEK293 NFkB inh 16.0, BAP1 inh inactive, M1 antagonist -0.00223, Her2 expr inh 112.1, M1 ag -0.463 and JNK3 blocker -0.5.
Screening CCOc1ccc2[nH]c(=O)c(CN(CCO)C(=O)c3ccccc3F)cc2c1 returned HEK293 NFkB inh 12.0, BAP1 inh inactive, M1 antagonist 0.016, Her2 expr inh 90.0, M1 ag 0.126 and JNK3 blocker 5.4.
Screening Cc1ccc(-c2noc(CCC(=O)NCCCN3CCN(c4cccc(Cl)c4)CC3)n2)cc1 returned HEK293 NFkB inh 5.9, BAP1 inh inactive, M1 antagonist -3.74*, Her2 expr inh 70.7, M1 ag 4.38*, JNK3 blocker 0.5, M1 agonist conf inconclusive and M4 agonist ctr -45.8.
For Cc1ccc(S(=O)(=O)n2nc(-c3ccc(Cl)cc3)nc2NCc2ccco2)cc1 the results were HEK293 NFkB inh 17.9, M1 antagonist -0.381, Her2 expr inh 106.0, M1 ag 25.9*, JNK3 blocker -2.9, M1 agonist conf -9.45 and M4 agonist ctr -29.7.
Cn1cc(C(=O)c2ccc(F)cc2)cc1-c1nc2ccccc2n1C was read as HEK293 NFkB inh 9.5, BAP1 inh inactive, M1 antagonist -1.98, Her2 expr inh 85.0, M1 ag 3.22*, JNK3 blocker 0.5, M1 agonist conf -8.46 and M4 agonist ctr inconclusive.
Screening CC(=O)N1CCc2c(sc(NC(=O)C3CC3)c2-c2nc3ccccc3s2)C1 returned HEK293 NFkB inh 8.6, BAP1 inh inactive, M1 antagonist -1.4, Her2 expr inh 69.0, M1 ag 6.08*, JNK3 blocker -4.1, M1 agonist conf 11.2 and M4 agonist ctr inconclusive.
CCc1ccc(C2NC(=O)NC(C)=C2C(=O)OC(C)CC)cc1 (configuration not stated) was read as BAP1 inh inactive.
`CCOc1ccc(C2C=C(c3ccccc3)Nc3nnnn32)cc1` (configuration not stated) gave HEK293 NFkB inh -2.7, BAP1 inh inactive, M1 antagonist 0.00516, Her2 expr inh 98.2, M1 ag 0.507 and JNK3 blocker 1.0.
For O=C(Nc1cccc(F)c1)c1c(F)c(F)c(F)c(F)c1F the results were HEK293 NFkB inh -1.3, BAP1 inh inactive, M1 antagonist -1.04, Her2 expr inh 72.8, M1 ag 3.7*, JNK3 blocker -3.6, M1 agonist conf -0.429 and M4 agonist ctr -58.3.
O=c1c2c3c(sc2nc2sc(CN4CCOCC4)cn12)CCCC3 was read as HEK293 NFkB inh 5.3, BAP1 inh inactive, M1 antagonist -0.288, Her2 expr inh 82.3, M1 ag -3.31*, JNK3 blocker 4.9, M1 agonist conf -17.7 and M4 agonist ctr inconclusive.
Screening C1=CN2CCC1C(c1ccccc1)C2 (configuration not stated) returned HEK293 NFkB inh 17.1, BAP1 inh inactive, M1 antagonist -7.97*, Her2 expr inh 151.2, M1 ag 43.8*, JNK3 blocker 2.2, M1 agonist conf 428* and M4 agonist ctr 7.55.
For Cn1c(SCC(N)=O)nc2c1c(=O)[nH]c(=O)n2C the results were BAP1 inh inactive.
For COC1(OC)N=C(N)C2(C#N)C(c3ccc(C)cc3)C12C#N (configuration not stated) the results were HEK293 NFkB inh 9.9, BAP1 inh inactive, M1 antagonist -0.544, Her2 expr inh 69.8, M1 ag 0.0174 and JNK3 blocker 3.3.
O=c1[nH]cnc2c1oc1ccccc12 was read as HEK293 NFkB inh -5.5, BAP1 inh inactive, M1 antagonist 0.911, Her2 expr inh 92.5, M1 ag -0.254 and JNK3 blocker -2.5.
O=C(Cn1nnc(-c2ccccc2F)n1)Nc1ccc2c(c1)OCO2 was read as HEK293 NFkB inh 4.6, BAP1 inh inactive, M1 antagonist -0.0765, Her2 expr inh 92.9, M1 ag 5.68*, JNK3 blocker -2.6, M1 agonist conf inconclusive and M4 agonist ctr -62.3.
Screening CCC(Oc1ccccc1)C(=O)Nc1ccc(S(=O)(=O)NCC2CCCO2)cc1 (configuration not stated) returned HEK293 NFkB inh 7.9, BAP1 inh inactive, M1 antagonist -0.713, Her2 expr inh 171.9, M1 ag -2.17*, JNK3 blocker -1.7, M1 agonist conf -2.97 and M4 agonist ctr -24.7.
For O=S(=O)(c1cccc(S(=O)(=O)N2CCC(N3CCCCC3)CC2)c1)N1CCOCC1 the results were HEK293 NFkB inh 6.6, BAP1 inh inactive, M1 antagonist -1.79, Her2 expr inh 91.3, M1 ag 5.89*, M1 agonist conf -14.3 and M4 agonist ctr -18.4.
COc1ccc(-c2noc(Cc3cccs3)n2)cc1 was read as HEK293 NFkB inh -20.4, BAP1 inh inactive, M1 antagonist 0.326, Her2 expr inh 71.0, M1 ag 5.26*, JNK3 blocker -7.7, M1 agonist conf -17.2 and M4 agonist ctr inconclusive.
`O=C(NCCOC(=O)c1ccncc1)c1ccccc1` gave HEK293 NFkB inh 13.8, BAP1 inh inactive, M1 antagonist -0.453, Her2 expr inh 105.7, M1 ag -0.104 and JNK3 blocker -4.8.
Screening O=C1c2cccc3c(N4CCCCC4)ccc(c23)C(=O)N1c1ccccn1 returned HEK293 NFkB inh -14.4, BAP1 inh inactive, M1 antagonist -1.51, Her2 expr inh 71.9, M1 ag 78.1*, JNK3 blocker 4.9, M1 agonist conf 775* and M4 agonist ctr 819*.
Screening CCN1CCN(C(=O)C2CCN(Cc3nc(-c4ccc(Cl)cc4)oc3C)CC2)CC1 returned HEK293 NFkB inh 2.0, BAP1 inh inactive, M1 antagonist 1.14, Her2 expr inh 59.0, M1 ag 0.688 and JNK3 blocker 2.9.
CCOC(=O)c1ccc(S(=O)(=O)n2c(CN3CCCCC3)nc3ccccc32)cc1 was read as HEK293 NFkB inh 11.5, BAP1 inh inactive, M1 antagonist -0.46, Her2 expr inh 87.2, M1 ag 0.28 and JNK3 blocker 3.8.
